Active and inactive are the calls of the source.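 Rule for the calls: active = inhibition of 30% or more at any tested concentration; inactive = the rest.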

Our source for the IC50 and inhibition values is PubChem BioAssay AID624163 (Southern Research Specialized Biocontainment Screening …, 2012).

Chain of Aminopeptidase N (Plasmodium falciparum (isolate 3D7)) (O96935 whole entry, looked up): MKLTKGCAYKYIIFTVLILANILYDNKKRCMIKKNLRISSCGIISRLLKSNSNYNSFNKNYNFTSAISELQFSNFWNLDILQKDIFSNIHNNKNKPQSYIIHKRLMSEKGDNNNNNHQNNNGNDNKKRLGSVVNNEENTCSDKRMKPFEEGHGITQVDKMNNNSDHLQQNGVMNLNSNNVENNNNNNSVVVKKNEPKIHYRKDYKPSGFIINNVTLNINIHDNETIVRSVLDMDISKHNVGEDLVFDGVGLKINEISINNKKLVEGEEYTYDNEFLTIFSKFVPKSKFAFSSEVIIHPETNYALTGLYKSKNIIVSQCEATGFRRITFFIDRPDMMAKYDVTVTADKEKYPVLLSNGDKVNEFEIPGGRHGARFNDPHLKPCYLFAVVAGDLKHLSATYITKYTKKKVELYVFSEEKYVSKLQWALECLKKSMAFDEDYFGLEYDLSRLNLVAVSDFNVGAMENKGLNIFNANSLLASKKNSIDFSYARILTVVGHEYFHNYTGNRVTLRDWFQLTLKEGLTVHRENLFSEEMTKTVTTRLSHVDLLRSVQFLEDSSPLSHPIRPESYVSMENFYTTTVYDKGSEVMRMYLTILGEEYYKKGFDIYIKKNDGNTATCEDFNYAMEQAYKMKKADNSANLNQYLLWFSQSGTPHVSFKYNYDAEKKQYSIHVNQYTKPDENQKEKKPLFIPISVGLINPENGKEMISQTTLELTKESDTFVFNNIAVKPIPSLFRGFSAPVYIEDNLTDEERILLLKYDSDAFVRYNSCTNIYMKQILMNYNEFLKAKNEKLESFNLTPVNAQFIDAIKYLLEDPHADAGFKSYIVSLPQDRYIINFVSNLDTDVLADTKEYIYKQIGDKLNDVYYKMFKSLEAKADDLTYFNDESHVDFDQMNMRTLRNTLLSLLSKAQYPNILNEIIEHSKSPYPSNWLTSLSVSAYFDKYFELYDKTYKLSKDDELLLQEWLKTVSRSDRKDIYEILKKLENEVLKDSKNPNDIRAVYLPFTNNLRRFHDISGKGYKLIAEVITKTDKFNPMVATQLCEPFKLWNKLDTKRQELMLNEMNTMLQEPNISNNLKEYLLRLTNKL

The first assay addresses Aminopeptidase N (Plasmodium falciparum (isolate 3D7)) (UniProt O96935). The assay can be described thus: inhibition of P. falciparum M1 alanyl aminopeptidase – biochemical, QFRET, fluorogenic H-Leu-NHMec substrate, set 3, dose response (AID 624163). The note with it: purified rPFM1AAP, H-Leu-NHMec fluorogenic substrate cleavage. The essentials:
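Assay system – purified recombinant Plasmodium falciparum M1 alanyl aminopeptidase (rPfM1AAP) · Quantity – rPfM1AAP enzyme at 5 µg/mL final · Also added – fluorogenic substrate H-Leu-NHMec at 0.1 mM final · Compound dosing – ten twofold doses, 0.2–100 µM · Times – enzyme-substrate-compound incubation 90 min at room temperature · Signal – fluorescence of released NHMec, excitation 370 nm, emission 460 nm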
For orientation: IC50 means the midpoint of a concentration-inhibition curve. Take `O=C(NCc1cccc(F)c1)C1CCN(S(=O)(=O)c2ccc(Br)s2)CC1`: the half-maximal inhibitory concentration (IC50) was 2.18 µM.
Take `O=C(NCc1cccc(F)c1)C1CCN(S(=O)(=O)c2ccc(Cl)s2)CC1`: the half-inhibitory concentration (IC50) was 3.98 µM.
With `O=C(NCc1ccc2c(c1)OCO2)C1CCN(S(=O)(=O)c2ccc(Cl)s2)CC1`, the IC50 is 2.83 µM.
With `O=C(NCc1ccccc1F)C1CCN(S(=O)(=O)c2ccc(Br)s2)CC1`, the half-maximal inhibitory concentration (IC50) is 2.53 µM.
As to `O=C(NCc1ccccc1F)C1CCN(S(=O)(=O)c2ccc(Cl)s2)CC1`, the half-maximal inhibitory concentration (IC50) is 3.97 µM.
For the compound `O=C(NCc1ccc2c(c1)OCO2)C1CCN(S(=O)(=O)c2ccc(Br)cc2)CC1`, the IC50 is 7.44 µM.
The same measure, in the same setting: the same measure for `O=C(NCc1ccc(F)cc1)C1CCN(S(=O)(=O)c2sccc2Br)CC1`: 69.2 µM.
On the same count and under the same terms, under `O=C(NCc1ccc(F)cc1)C1CCN(S(=O)(=O)c2ccc(Br)cc2)CC1` stands 28 µM; under `O=C(NCc1ccccc1F)C1CCN(S(=O)(=O)c2ccc(Br)cc2)CC1`, 12.7 µM.
The same measure, in the same setting: the same measure for `O=C(NCc1ccc(F)cc1)C1CCN(S(=O)(=O)c2ccc(Br)s2)CC1`: 3.95 µM; for `O=C(NCc1ccccc1F)C1CCN(S(=O)(=O)c2sccc2Br)CC1`: 33.7 µM; for `O=C(NCc1cccc(F)c1)C1CCN(S(=O)(=O)c2sccc2Br)CC1`: 29.8 µM.
Regarding `O=C(NCc1ccc2c(c1)OCO2)C1CCN(S(=O)(=O)c2sccc2Br)CC1`, the half-inhibitory concentration (IC50) is 34.3 µM.
Still for that read-out and setting: under `O=C(NCc1ccc2c(c1)OCO2)C1CCN(S(=O)(=O)c2ccc(Br)s2)CC1` stands 1.22 µM; under `O=C(NCc1cccc(F)c1)C1CCN(S(=O)(=O)c2ccc(Br)cc2)CC1`, 11.2 µM.
Still for that read-out and setting: under `O=C(NCc1ccc(F)cc1)C1CCN(S(=O)(=O)c2ccc(Cl)s2)CC1` stands 6.48 µM.

The same assay, now with this note: purified rPFM1AAP, H-Leu-NHMec fluorogenic substrate cleavage; at 100 µM (top of the series).
With `O=C(NCCc1ccc2c(c1)OCO2)C1CCN(S(=O)(=O)c2cc(Br)c(Br)s2)CC1`, the inhibition entry is “inactive”.
The same measure, in the same setting: under `O=C(Nc1ccc2c(c1)OCO2)C1CCN(S(=O)(=O)c2ccc(Cl)s2)CC1` stands “inactive”; under `O=C(NCc1ccc(F)cc1)C1CCN(S(=O)(=O)c2cc(Br)c(Br)s2)CC1`, “inactive”.
`O=C(NCCc1ccc2c(c1)OCO2)C1CCN(S(=O)(=O)c2ccc(Br)cc2)CC1`: the inhibition result was “inactive”.
Still for that read-out and setting: under `O=C(NCc1cccc(F)c1)C1CCN(S(=O)(=O)c2cc(Br)c(Br)s2)CC1` stands “inactive”; under `O=C(NCCc1ccc2c(c1)OCO2)C1CCN(S(=O)(=O)c2ccc(Br)s2)CC1`, “inactive”.
Same read-out and setting: the same measure for `O=C(NCc1ccc2c(c1)OCO2)C1CCN(S(=O)(=O)c2cc(Br)c(Br)s2)CC1`: “inactive”.
Same read-out and setting: the same measure for `O=C(NCCc1ccc2c(c1)OCO2)C1CCN(S(=O)(=O)c2sccc2Br)CC1`: “inactive”; for `O=C(Nc1ccc2c(c1)OCO2)C1CCN(S(=O)(=O)c2cc(Br)c(Br)s2)CC1`: “inactive”.
Consider `O=C(Nc1ccc2c(c1)OCO2)C1CCN(S(=O)(=O)c2ccc(Br)cc2)CC1`, for which the inhibition entry is “inactive”.
The same measure, in the same setting: the same measure for `O=C(Nc1ccc2c(c1)OCO2)C1CCN(S(=O)(=O)c2sccc2Br)CC1`: “inactive”; for `O=C(Nc1ccc2c(c1)OCO2)C1CCN(S(=O)(=O)c2ccc(Br)s2)CC1`: “inactive”.
On the same count and under the same terms, under `O=C(NCCc1ccc2c(c1)OCO2)C1CCN(S(=O)(=O)c2ccc(Cl)s2)CC1` stands “inactive”.
On the same count and under the same terms, under `O=C(NCc1ccccc1F)C1CCN(S(=O)(=O)c2cc(Br)c(Br)s2)CC1` stands “inactive”.
